From ChEMBL document CHEMBL1275252, “First survey of metallo-beta-lactamases in clinical isolates of Pseudomonas aeruginosa in a German university hospital” (2010)
≈ marks a conversion by molar mass, not a printed value.

Assays:
Type in all cases: functional
Pseudomonas aeruginosa [1] = assay: Antimicrobial activity against Pseudomonas aeruginosa isolate PA399 expressing VIM-2 beta-lactamase
Pseudomonas aeruginosa [2] = assay: Antimicrobial activity against Pseudomonas aeruginosa isolate PA462 expressing VIM-2 beta-lactamase
Pseudomonas aeruginosa [3] = assay: Antimicrobial activity against Pseudomonas aeruginosa isolate PA465 expressing VIM-2 beta-lactamase
Pseudomonas aeruginosa [4] = assay: Antimicrobial activity against Pseudomonas aeruginosa isolate PA469 expressing VIM-2 beta-lactamase
Pseudomonas aeruginosa [5] = assay: Antimicrobial activity against Pseudomonas aeruginosa isolate PA475 expressing VIM-2 beta-lactamase
Pseudomonas aeruginosa [6] = assay: Antimicrobial activity against Pseudomonas aeruginosa isolate PA477 expressing VIM-2 beta-lactamase
Pseudomonas aeruginosa [7] = assay: Antimicrobial activity against Pseudomonas aeruginosa isolate PA481 expressing VIM-2 beta-lactamase
Pseudomonas aeruginosa [8] = assay: Antimicrobial activity against Pseudomonas aeruginosa isolate PA500 expressing VIM-1 beta-lactamase
Pseudomonas aeruginosa [9] = assay: Antimicrobial activity against Pseudomonas aeruginosa isolate PA510 expressing VIM-2 beta-lactamase
Pseudomonas aeruginosa [10] = assay: Antimicrobial activity against metallo-beta-lactamase-negative Pseudomonas aeruginosa isolate PA459
Summary of the method: (§1)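 MBL-negative clinical P. aeruginosa isolates with reduced imipenem susceptibility, collected at the study hospital, some from cystic fibrosis patients. Species identity was confirmed by automated Gram-negative identification card. MIC was read in μg/ml.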

Pseudomonas aeruginosa [11] = assay: Antimicrobial activity against metallo-beta-lactamase-negative Pseudomonas aeruginosa isolate PA479
Pseudomonas aeruginosa [12] = assay: Antimicrobial activity against metallo-beta-lactamase-negative Pseudomonas aeruginosa isolate PA483
Pseudomonas aeruginosa [13] = assay: Antimicrobial activity against metallo-beta-lactamase-negative Pseudomonas aeruginosa isolate PA494
Pseudomonas aeruginosa [14] = assay: Antimicrobial activity against metallo-beta-lactamase-negative Pseudomonas aeruginosa isolate PA509
Pseudomonas aeruginosa [15] = assay: Antimicrobial activity against metallo-beta-lactamase-negative Pseudomonas aeruginosa isolate PA460
Pseudomonas aeruginosa [16] = assay: Antimicrobial activity against metallo-beta-lactamase-negative Pseudomonas aeruginosa isolate PA507; summary of the method: as §1

Row | SMILES | MIC (Pseudomonas aeruginosa [1]) [µg/mL] | MIC (Pseudomonas aeruginosa [2]) [µg/mL] | MIC (Pseudomonas aeruginosa [3]) [µg/mL] | MIC (Pseudomonas aeruginosa [4]) [µg/mL] | MIC (Pseudomonas aeruginosa [5]) [µg/mL] | MIC (Pseudomonas aeruginosa [6]) [µg/mL] | MIC (Pseudomonas aeruginosa [7]) [µg/mL] | MIC (Pseudomonas aeruginosa [8]) [µg/mL] | MIC (Pseudomonas aeruginosa [9]) [µg/mL] | MIC (Pseudomonas aeruginosa [10]) [µg/mL] | MIC (Pseudomonas aeruginosa [11]) [µg/mL] | MIC (Pseudomonas aeruginosa [12]) [µg/mL] | MIC (Pseudomonas aeruginosa [13]) [µg/mL] | MIC (Pseudomonas aeruginosa [14]) [µg/mL] | MIC (Pseudomonas aeruginosa [15]) [µg/mL] | MIC (Pseudomonas aeruginosa [16]) [µg/mL]
1 | CO/N=C(\C(=O)N[C@@H]1C(=O)N2C(C(=O)[O-])=C(C[N+]3(C)CCCC3)CS[C@H]12)c1csc(N)n1 [CEFEPIME] | ≥ 64 | ≥ 64 | ≥ 64 | ≥ 64 | ≥ 64 | ≥ 64 | ≥ 64 | ≥ 64 | ≥ 64 | 8 (≈ 16.6 µM) | ≥ 64 | 32 (≈ 66.6 µM) | 8 (≈ 16.6 µM) | 16 (≈ 33.3 µM) | – | –
2 | C[C@@H](O)[C@H]1C(=O)N2C(C(=O)O)=C(S[C@@H]3CN[C@H](C(=O)N(C)C)C3)[C@H](C)[C@H]12 [MEROPENEM] | ≥ 16 | ≥ 16 | ≥ 16 | ≥ 16 | ≥ 16 | ≥ 16 | ≥ 16 | ≥ 16 | ≥ 16 | 8 (≈ 20.9 µM) | ≥ 16 | ≥ 16 | 8 (≈ 20.9 µM) | ≥ 16 | 8 (≈ 20.9 µM) | 4 (≈ 10.4 µM)
3 | O=C(O)c1cn(C2CC2)c2cc(N3CCNCC3)c(F)cc2c1=O [CIPROFLOXACIN] | ≥ 4 | ≥ 4 | ≥ 4 | ≥ 4 | ≥ 4 | ≥ 4 | ≥ 4 | ≥ 4 | ≥ 4 | – | ≥ 4 | – | ≥ 4 | ≥ 4 | ≥ 4 | –
